# In ChEMBL document CHEMBL4251575, “Design, synthesis, and biological evaluation of 1,3-diarylisoquinolines as novel topoisomerase I catalytic inhibitors” (Eur J Med Chem, 2018):
# Structures can show the parent of a compound that is named as a salt.
# Experiments:
# MCF-10A = assay: Cytotoxicity against human MCF10A cells after 72 hrs by cell counting kit-8 analysis; assay type: cell-based
# How it was run: (§1)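 Cells seeded at 2×10^5 or 1×10^5 per well, grown overnight in medium with 10% FBS at 37 °C, 5% CO₂, then FBS-starved 4 h. Graded compound concentrations given for 72 h. CCK-8 then added for 4 h and absorbance read at 450 nm. IC50 from a four-parameter logistic fit; mean ± S.D. of three experiments, each in triplicate.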
# [1] = target: DNA topoisomerase 2-alpha (Homo sapiens) (UniProt P11388); assay: Inhibition of human DNA topoisomerase 2 alpha-mediated DNA relaxation at 100 uM incubated for 30 mins using pBR322 DNA substrate by ethidium bromide dye-based agarose gel electrophoresis
# Chain of DNA topoisomerase 2-alpha (Homo sapiens) (P11388 whole entry): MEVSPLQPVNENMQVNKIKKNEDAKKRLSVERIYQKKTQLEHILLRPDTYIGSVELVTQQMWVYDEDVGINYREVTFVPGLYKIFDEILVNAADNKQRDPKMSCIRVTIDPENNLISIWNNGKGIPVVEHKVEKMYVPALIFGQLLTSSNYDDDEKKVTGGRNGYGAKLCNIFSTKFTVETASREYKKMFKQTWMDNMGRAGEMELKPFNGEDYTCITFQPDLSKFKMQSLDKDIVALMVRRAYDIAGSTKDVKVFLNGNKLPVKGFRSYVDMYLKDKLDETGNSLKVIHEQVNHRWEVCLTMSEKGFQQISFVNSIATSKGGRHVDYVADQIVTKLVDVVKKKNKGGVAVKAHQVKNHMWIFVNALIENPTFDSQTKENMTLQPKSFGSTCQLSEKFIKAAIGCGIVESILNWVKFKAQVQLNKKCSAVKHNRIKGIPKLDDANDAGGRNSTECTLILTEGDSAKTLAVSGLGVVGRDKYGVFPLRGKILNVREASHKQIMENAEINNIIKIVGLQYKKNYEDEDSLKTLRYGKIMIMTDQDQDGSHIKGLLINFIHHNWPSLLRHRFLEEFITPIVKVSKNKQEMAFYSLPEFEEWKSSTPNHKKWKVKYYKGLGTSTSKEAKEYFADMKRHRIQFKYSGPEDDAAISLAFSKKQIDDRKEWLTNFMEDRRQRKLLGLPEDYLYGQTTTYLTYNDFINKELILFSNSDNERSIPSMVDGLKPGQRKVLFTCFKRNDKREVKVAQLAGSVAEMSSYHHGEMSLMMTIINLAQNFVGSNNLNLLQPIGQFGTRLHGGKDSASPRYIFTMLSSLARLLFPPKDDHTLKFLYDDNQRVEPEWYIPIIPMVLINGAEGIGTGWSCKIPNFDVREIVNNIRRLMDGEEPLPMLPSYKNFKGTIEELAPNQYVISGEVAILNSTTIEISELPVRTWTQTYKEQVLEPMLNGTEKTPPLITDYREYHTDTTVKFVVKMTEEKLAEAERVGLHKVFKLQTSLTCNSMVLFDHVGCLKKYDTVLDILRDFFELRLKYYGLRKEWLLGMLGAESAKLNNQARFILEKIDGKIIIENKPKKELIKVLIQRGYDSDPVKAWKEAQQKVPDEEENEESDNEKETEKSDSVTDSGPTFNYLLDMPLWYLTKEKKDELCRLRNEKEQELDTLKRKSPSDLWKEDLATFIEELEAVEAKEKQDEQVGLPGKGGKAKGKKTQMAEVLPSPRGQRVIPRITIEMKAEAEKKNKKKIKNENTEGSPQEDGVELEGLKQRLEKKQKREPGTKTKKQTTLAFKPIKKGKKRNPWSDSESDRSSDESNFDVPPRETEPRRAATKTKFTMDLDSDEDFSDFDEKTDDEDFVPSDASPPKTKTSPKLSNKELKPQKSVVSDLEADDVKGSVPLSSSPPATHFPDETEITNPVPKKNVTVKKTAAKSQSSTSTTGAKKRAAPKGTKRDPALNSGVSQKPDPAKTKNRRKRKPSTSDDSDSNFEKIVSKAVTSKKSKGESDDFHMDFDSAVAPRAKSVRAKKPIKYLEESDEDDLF
# How it was run: (§2)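 Stopped with EDTA and run on 1% agarose/TAE at 25 V for 4 h. EtBr-stained; supercoiled DNA quantified as % inhibition. Relative values are the ratio to the etoposide control.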
# HCT-15 = assay: Cytotoxicity against human HCT15 cells after 72 hrs by cell counting kit-8 analysis; assay type: functional, cell-based; details: HCT-15, 72 h; how it was run: as §1
# [2] = target: T1, DNA topoisomerase 1 (Homo sapiens) (UniProt P11387); assay: Inhibition of human recombinant DNA topoisomerase 1-mediated DNA relaxation at 100 uM incubated for 30 mins using pBR322 DNA substrate by ethidium bromide dye-based agarose gel electrophoresis relative to control camptothecin
# T1 sequence (whole entry): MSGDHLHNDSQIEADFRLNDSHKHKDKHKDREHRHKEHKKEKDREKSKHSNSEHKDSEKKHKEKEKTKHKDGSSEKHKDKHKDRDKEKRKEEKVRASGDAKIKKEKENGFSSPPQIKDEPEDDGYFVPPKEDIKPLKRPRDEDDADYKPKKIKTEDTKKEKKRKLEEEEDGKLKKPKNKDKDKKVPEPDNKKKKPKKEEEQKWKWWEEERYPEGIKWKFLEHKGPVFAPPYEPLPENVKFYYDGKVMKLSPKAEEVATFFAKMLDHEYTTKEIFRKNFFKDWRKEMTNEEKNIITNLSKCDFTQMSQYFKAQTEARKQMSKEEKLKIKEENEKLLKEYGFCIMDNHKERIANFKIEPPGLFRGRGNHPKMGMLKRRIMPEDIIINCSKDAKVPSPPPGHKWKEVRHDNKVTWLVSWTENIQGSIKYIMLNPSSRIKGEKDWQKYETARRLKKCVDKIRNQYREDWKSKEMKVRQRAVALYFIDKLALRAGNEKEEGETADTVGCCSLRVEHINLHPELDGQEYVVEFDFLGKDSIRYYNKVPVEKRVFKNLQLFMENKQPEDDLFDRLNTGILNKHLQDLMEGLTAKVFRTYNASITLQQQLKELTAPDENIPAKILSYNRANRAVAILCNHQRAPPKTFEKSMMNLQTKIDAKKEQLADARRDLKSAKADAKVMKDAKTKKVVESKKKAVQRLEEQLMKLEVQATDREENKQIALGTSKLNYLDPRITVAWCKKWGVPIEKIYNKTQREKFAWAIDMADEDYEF
# How it was run: (§3)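 pBR322 (100 ng) with recombinant human topo I (0.4 units) in 10 mM Tris-HCl pH 7.9, 150 mM NaCl, 0.1% BSA, 1 mM spermidine, 5% glycerol, 30 min at 37 °C. Stopped with sarcosyl/glycerol/dye and run on 1% agarose/TAE at 15 V for 7 h. EtBr-stained; supercoiled DNA quantified as % inhibition. Relative values are the ratio to the camptothecin control.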
# DU-145 = assay: Cytotoxicity against human DU145 cells after 72 hrs by cell counting kit-8 analysis; assay type: functional, cell-based; details: DU-145, 72 h; how it was run: as §1
# [3] = target: T1, DNA topoisomerase 1 (Homo sapiens); assay: Inhibition of human recombinant DNA topoisomerase 1-mediated DNA relaxation at 100 uM incubated for 30 mins using pBR322 DNA substrate by ethidium bromide dye-based agarose gel electrophoresis; how it was run: as §3
# T47D = assay: Cytotoxicity against human T47D cells after 72 hrs by cell counting kit-8 analysis; assay type: functional, cell-based; how it was run: as §1
# [4] = target: DNA topoisomerase 2-alpha (Homo sapiens) (UniProt P11388); assay: Inhibition of human DNA topoisomerase 2 alpha-mediated DNA relaxation at 100 uM incubated for 30 mins using pBR322 DNA substrate by ethidium bromide dye-based agarose gel electrophoresis relative to control etoposide; how it was run: as §2
# [5] = target: T1, DNA topoisomerase 1 (Homo sapiens); assay: Inhibition of human recombinant DNA topoisomerase 1-mediated DNA relaxation at 20 uM incubated for 30 mins using pBR322 DNA substrate by ethidium bromide dye-based agarose gel electrophoresis relative to control camptothecin; how it was run: as §3
# [6] = target: DNA topoisomerase 2-alpha (Homo sapiens) (UniProt P11388); assay: Inhibition of human DNA topoisomerase 2 alpha-mediated DNA relaxation at 20 uM incubated for 30 mins using pBR322 DNA substrate by ethidium bromide dye-based agarose gel electrophoresis; how it was run: as §2
# [7] = target: T1, DNA topoisomerase 1 (Homo sapiens); assay: Inhibition of human recombinant DNA topoisomerase 1-mediated DNA relaxation at 20 uM incubated for 30 mins using pBR322 DNA substrate by ethidium bromide dye-based agarose gel electrophoresis; how it was run: as §3
# [8] = target: DNA topoisomerase 2-alpha (Homo sapiens) (UniProt P11388); assay: Inhibition of human DNA topoisomerase 2 alpha-mediated DNA relaxation at 20 uM incubated for 30 mins using pBR322 DNA substrate by ethidium bromide dye-based agarose gel electrophoresis relative to control etoposide; how it was run: as §2
Compound,IC50 (MCF-10A) [µM],inhibition [1] [%],IC50 (HCT-15) [µM],Ratio [2],IC50 (DU-145) [µM],inhibition [3] [%],IC50 (T47D) [µM],Ratio [4],Ratio [5],inhibition [6] [%],inhibition [7] [%],Ratio [8]
COc1ccc(-c2cc3ccccc3c(-c3ccc(O)cc3)n2)cc1,> 50,0,> 50,0.09,> 50,6.7,1.22,0,–,–,–,–
COc1ccc(-c2cc3cc(C)ccc3c(-c3cccc(OCCCN(C)C)c3)n2)c(C)c1,6.07,40.9,0.87,0.6,–,39.3,0.29,0.67,0,10.5,0,0.28
COc1ccc(-c2cc3cc(C)ccc3c(-c3cccc(O)c3)n2)cc1OC,13.5,34.5,0.37,0.03,6.51,1.7,4.34,0.38,–,0.4,–,0.01
COc1ccc(-c2cc3cc(C)ccc3c(-c3ccc(O)cc3)n2)cc1OC,18.1,36.5,2.52,0.005,5.98,0.3,4.42,0.4,–,0,–,0
COc1cc(OC)cc(-c2cc3cc(OC)c(OC)cc3c(-c3cccc(O)c3)n2)c1,5.9,0,0.54,0.06,8.12,4.6,3.92,0,–,–,–,–
COc1ccc(-c2nc(-c3ccc(OC)c(OC)c3)cc3cc(C)ccc23)cc1,> 50,0,28.7,0.04,> 50,2.3,3.34,0,–,–,–,–
COc1ccc(-c2cc3ccccc3c(-c3cccc(N)c3)n2)cc1,18.8,7.7,2.35,0,–,0,0.95,0.12,–,–,–,–
COc1ccc(-c2cc3cc(C)ccc3c(-c3ccc(OCCN(C)C)cc3)n2)cc1OC,5.31,75.8,0.97,1.22,–,79.6,2.33,1.24,0,15.3,0,0.41
COc1ccc(-c2cc3ccccc3c(-c3cccc(OC)c3)n2)cc1,> 50,0,1.3,0.58,> 50,43.2,0.86,0,0,–,0,–
COc1ccc(-c2cc3ccccc3c(-c3cccc(O)c3)n2)cc1,7.83,84.3,1.2,0.12,5.36,9.4,0.58,1.07,–,0,–,0
COc1ccc(-c2cc3ccccc3c(-c3ccc(OC)cc3)n2)cc1,> 50,7.4,2.79,0,–,0,0.85,0.11,–,–,–,–
COc1cc(OC)cc(-c2cc3ccccc3c(-c3cccc(N)c3)n2)c1,> 50,23.6,4.08,0,–,0,0.98,0.37,–,–,–,–
COc1cc(OC)cc(-c2cc3ccccc3c(-c3cccc(OC)c3)n2)c1,> 50,16.7,1.17,0,–,0,1.12,0.26,–,–,–,–
COc1cccc2c1C(=O)c1c(O)c3c(c(O)c1C2=O)C[C@@](O)(C(=O)CO)C[C@@H]3O[C@H]1C[C@H](N)[C@H](O)[C@H](C)O1 [DOXORUBICIN HYDROCHLORIDE],0.93,–,–,–,–,–,–,–,–,–,–,–
COc1ccc(-c2cc3cc(C)ccc3c(-c3cccc(OCCN(C)C)c3)n2)c(C)c1,6.35,49.6,2.2,0.05,–,3.7,0.6,0.81,–,13.2,–,0.35
COc1ccc(-c2cc3cc(C)ccc3c(-c3cccc(N)c3)n2)cc1OC,5.6,6.9,2.7,0.11,–,7.2,0.45,0.11,–,–,–,–
COc1cccc(-c2nc(-c3ccc(OC)c(OC)c3)cc3cc(C)ccc23)c1,> 50,0,1.84,0.05,> 50,2.9,7.86,0,–,–,–,–
COc1ccc(-c2cc3ccccc3c(-c3cccc(OCCCN(C)C)c3)n2)cc1,10.2,20.2,1.75,0.81,–,47.9,0.16,0.32,0.38,–,12.1,–
